The source made the active and inactive calls. No cut-off for these calls is given here.
Assays:
[1] = biological target: Histone deacetylase 2 (Homo sapiens, UniProt Q92769); experiment: Inhibition of HDAC2 (unknown origin) assessed as inhibition of fluorogenic peptide deacetylation
[2] = biological target: T1, Protein deacetylase HDAC6 (Homo sapiens, UniProt Q9UBN7); experiment: Inhibition of HDAC6 (unknown origin) assessed as inhibition of fluorogenic peptide deacetylation
T1 sequence (Q9UBN7 whole entry): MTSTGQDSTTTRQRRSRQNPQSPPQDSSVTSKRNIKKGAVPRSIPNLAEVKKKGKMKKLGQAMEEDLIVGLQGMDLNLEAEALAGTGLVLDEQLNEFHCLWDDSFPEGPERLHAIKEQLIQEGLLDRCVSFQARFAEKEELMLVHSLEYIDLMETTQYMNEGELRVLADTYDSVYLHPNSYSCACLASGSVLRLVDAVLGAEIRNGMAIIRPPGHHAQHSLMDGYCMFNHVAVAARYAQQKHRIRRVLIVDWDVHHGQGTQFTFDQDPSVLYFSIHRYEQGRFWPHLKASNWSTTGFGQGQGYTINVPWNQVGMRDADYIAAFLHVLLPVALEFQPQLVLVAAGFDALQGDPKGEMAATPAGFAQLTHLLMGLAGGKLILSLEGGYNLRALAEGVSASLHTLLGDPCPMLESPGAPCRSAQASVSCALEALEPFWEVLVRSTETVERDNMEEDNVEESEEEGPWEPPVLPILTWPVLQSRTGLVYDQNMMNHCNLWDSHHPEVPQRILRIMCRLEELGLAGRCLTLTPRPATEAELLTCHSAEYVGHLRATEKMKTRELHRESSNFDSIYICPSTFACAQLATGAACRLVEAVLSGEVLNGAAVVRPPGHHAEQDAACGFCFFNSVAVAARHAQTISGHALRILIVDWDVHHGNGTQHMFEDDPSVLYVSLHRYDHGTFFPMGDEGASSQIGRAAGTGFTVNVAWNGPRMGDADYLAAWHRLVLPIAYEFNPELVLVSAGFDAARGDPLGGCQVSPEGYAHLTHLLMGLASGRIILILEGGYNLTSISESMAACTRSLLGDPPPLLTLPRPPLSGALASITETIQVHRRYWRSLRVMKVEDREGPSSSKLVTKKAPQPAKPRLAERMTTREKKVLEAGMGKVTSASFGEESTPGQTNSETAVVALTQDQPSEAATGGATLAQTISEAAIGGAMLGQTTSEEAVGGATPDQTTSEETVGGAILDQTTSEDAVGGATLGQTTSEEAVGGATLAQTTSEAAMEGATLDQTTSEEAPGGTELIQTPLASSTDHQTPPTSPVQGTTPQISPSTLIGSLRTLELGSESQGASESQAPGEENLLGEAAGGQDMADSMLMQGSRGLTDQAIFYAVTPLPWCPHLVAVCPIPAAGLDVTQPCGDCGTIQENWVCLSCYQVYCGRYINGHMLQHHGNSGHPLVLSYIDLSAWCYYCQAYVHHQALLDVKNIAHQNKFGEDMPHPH

[3] = biological target: Histone deacetylase 3 (Homo sapiens, UniProt O15379); experiment: Inhibition of HDAC3 (unknown origin) assessed as inhibition of fluorogenic peptide deacetylation
[4] = biological target: Histone deacetylase 1 (Homo sapiens, UniProt Q13547); experiment: Inhibition of HDAC1 (unknown origin) assessed as inhibition of fluorogenic peptide deacetylation
[5] = biological target: T2, Androgen receptor (Homo sapiens, UniProt P10275); experiment: Displacement of [3H]mibolerone from androgen receptor (unknown origin) in membranes after 24 hrs by HAP adsorption assay
T2 sequence (P10275 whole entry): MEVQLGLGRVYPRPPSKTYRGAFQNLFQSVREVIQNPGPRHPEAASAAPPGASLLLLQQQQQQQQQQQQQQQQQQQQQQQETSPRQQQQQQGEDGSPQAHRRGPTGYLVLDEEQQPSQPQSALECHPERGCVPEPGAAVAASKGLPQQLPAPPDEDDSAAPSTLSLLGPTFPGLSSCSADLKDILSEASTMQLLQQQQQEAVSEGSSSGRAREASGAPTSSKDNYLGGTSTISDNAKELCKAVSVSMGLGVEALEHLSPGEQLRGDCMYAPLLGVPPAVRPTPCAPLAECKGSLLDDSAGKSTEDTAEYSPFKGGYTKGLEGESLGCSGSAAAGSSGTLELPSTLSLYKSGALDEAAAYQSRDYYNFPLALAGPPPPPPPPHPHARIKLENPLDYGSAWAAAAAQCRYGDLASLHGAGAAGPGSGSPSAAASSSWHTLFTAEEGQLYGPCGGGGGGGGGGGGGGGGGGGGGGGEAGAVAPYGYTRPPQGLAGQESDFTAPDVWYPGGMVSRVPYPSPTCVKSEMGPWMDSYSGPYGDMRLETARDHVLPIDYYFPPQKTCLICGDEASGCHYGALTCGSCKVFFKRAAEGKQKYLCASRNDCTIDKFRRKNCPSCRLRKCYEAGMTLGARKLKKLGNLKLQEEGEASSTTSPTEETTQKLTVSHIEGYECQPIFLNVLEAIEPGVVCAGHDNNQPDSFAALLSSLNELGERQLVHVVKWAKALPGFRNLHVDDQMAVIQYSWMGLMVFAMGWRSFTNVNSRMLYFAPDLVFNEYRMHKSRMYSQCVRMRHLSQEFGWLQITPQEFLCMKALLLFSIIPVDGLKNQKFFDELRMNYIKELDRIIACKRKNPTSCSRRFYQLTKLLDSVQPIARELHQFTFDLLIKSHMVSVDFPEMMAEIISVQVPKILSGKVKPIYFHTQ

[6] = Clearance in mouse at 2 mg/kg, iv by HPLC-MS analysis; type: ADME, organism-based; conditions: in vivo
Outline: (§1)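 Mice dosed iv at 2 mg/kg, or ip or sc at 10 mg/kg. Plasma concentration–time profiles were obtained by sparse sampling with N = 3 per time-point. Parameters (Cmax, Tmax, AUClast, terminal t1/2, CL, Vz, bioavailability) were derived by noncompartmental analysis.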

[7] = Bioavailability in mouse at 10 mg/kg, sc by HPLC-MS analysis; type: ADME, organism-based; conditions: in vivo; outline: as §1
[8] = Cmax in mouse at 10 mg/kg, ip by HPLC-MS analysis; type: ADME, organism-based; parameters: dose 10 mg/kg, route intraperitoneal; conditions: in vivo; outline: as §1
[9] = Terminal half life in mouse at 10 mg/kg, sc by HPLC-MS analysis; type: ADME, organism-based; conditions: in vivo, read-out: beta t1/2 (converted); outline: as §1
[10] = Cmax in mouse at 10 mg/kg, sc by HPLC-MS analysis; type: ADME, organism-based; parameters: dose 10 mg/kg, route subcutaneous; conditions: in vivo; outline: as §1
[11] = Tmax in mouse at 10 mg/kg, ip by HPLC-MS analysis; type: ADME, organism-based; conditions: in vivo; outline: as §1
[12] = Tmax in mouse at 10 mg/kg, sc by HPLC-MS analysis; type: ADME, organism-based; conditions: in vivo; outline: as §1
[13] = AUClast in mouse at 2 mg/kg, iv by HPLC-MS analysis; type: ADME, organism-based; parameters: dose 2 mg/kg, route intravenous, time 0 - last; conditions: in vivo; outline: as §1
[14] = AUClast in mouse at 10 mg/kg, sc by HPLC-MS analysis; type: ADME, organism-based; parameters: dose 10 mg/kg, time 0 - last, route subcutaneous; conditions: in vivo; outline: as §1
[15] = AUClast in mouse at 10 mg/kg, ip by HPLC-MS analysis; type: ADME, organism-based; parameters: dose 10 mg/kg, time 0 - last, route intraperitoneal; conditions: in vivo; outline: as §1
[16] = Terminal half life in mouse at 10 mg/kg, ip by HPLC-MS analysis; type: ADME, organism-based; conditions: in vivo, read-out: beta t1/2 (converted); outline: as §1
[17] = Bioavailability in mouse at 10 mg/kg, ip by HPLC-MS analysis; type: ADME, organism-based; conditions: in vivo; outline: as §1
[18] = Metabolic stability in mouse liver microsomes assessed as compound remaining at 1 uM measured after 30 mins in presence of NADPH by LC-MS/MS analysis; type: ADME; conditions: read-out: Stability
[19] = Apparent volume of distribution in mouse at 2 mg/kg, iv by HPLC-MS analysis; type: ADME, organism-based; conditions: in vivo, read-out: Vz; outline: as §1
[20] = system: UGT; experiment: Metabolic stability in mouse liver microsomes assessed as UGT-mediated glucuronidation of compound by measuring parent compound remaining at 5 uM after 30 mins in presence of UDPGA by LC-MS/MS analysis; type: ADME; conditions: read-out: Stability
[21] = Cmax in mouse at 2 mg/kg, iv by HPLC-MS analysis; type: ADME, organism-based; parameters: dose 2 mg/kg, route intravenous; conditions: in vivo; outline: as §1
[22] = Terminal half life in mouse at 2 mg/kg, iv by HPLC-MS analysis; type: ADME, organism-based; conditions: in vivo, read-out: beta t1/2 (converted); outline: as §1
[23] = Tmax in mouse at 2 mg/kg, iv by HPLC-MS analysis; type: ADME, organism-based; conditions: in vivo; outline: as §1
[24] = Metabolic stability in human liver microsomes assessed as compound remaining at 1 uM measured after 30 mins in presence of NADPH by LC-MS/MS analysis; type: ADME; conditions: read-out: Stability
[25] = system: UGT; experiment: Metabolic stability in human liver microsomes assessed as UGT-mediated glucuronidation of compound by measuring parent compound remaining at 5 uM after 30 mins in presence of UDPGA by LC-MS/MS analysis; type: ADME; conditions: read-out: Stability
[26] = biological target: T3, Androgen receptor (Homo sapiens) (UniProt P10275); experiment: Antagonist activity at AR in human LNCAP cells assessed as suppression of DHT-induced AR protein level measured after 24 hrs relative to control; type: cell-based
T3 sequence (whole entry): T2 sequence (P10275 whole entry)
Outline: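 LNCaP cells were stimulated with 10 nM DHT and co-treated with test agent for 24 h. Whole-cell extracts were resolved on an acrylamide gel and immunoblotted for AR and acetylated tubulin, with actin as the loading control. AR protein level was normalized to actin and compared with vehicle-treated cells.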

Sequence of Histone deacetylase 2 (Q92769 whole entry): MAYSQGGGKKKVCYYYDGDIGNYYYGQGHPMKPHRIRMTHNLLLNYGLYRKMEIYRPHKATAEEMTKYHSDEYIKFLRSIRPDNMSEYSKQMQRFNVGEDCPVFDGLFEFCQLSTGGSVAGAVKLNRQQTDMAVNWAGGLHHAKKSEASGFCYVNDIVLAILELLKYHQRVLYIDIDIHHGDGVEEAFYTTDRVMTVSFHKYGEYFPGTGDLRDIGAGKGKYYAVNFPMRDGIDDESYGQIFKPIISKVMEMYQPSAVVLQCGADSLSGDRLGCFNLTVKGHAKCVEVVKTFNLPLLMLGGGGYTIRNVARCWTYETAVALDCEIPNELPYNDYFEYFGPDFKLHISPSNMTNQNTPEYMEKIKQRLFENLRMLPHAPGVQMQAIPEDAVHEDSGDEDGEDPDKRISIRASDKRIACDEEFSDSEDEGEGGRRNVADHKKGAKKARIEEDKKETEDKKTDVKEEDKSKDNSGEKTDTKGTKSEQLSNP
Sequence of Histone deacetylase 1 (Q13547 whole entry): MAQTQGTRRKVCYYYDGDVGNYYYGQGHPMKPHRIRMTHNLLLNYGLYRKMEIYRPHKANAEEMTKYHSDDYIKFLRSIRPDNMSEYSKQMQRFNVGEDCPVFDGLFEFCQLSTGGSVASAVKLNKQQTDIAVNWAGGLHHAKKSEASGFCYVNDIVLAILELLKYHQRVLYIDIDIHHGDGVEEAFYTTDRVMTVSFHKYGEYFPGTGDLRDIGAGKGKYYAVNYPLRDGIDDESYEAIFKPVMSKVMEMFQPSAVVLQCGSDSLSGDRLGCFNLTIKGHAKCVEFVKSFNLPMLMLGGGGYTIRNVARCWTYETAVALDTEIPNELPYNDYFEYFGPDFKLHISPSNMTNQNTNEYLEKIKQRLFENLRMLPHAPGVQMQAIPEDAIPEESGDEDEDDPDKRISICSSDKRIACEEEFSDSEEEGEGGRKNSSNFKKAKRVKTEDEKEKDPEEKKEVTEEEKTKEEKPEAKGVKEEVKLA
Sequence of Histone deacetylase 3 (O15379 whole entry): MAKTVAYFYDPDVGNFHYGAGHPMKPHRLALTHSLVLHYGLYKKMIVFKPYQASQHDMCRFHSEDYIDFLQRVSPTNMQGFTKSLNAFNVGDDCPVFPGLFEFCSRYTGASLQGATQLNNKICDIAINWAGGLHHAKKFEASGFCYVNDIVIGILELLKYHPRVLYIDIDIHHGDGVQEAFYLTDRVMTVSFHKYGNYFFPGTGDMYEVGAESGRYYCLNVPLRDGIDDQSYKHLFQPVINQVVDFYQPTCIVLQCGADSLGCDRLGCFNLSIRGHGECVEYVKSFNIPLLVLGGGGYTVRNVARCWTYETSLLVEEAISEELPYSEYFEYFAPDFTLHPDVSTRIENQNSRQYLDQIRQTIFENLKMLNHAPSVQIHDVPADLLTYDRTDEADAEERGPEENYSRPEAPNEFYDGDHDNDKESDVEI

IC50 [1]	IC50 [2]	IC50 [3]	IC50 [4]	IC50 [5]	Structure (SMILES)	also measured
> 10 µM	> 10 µM	> 10 µM	> 10 µM	0.068 µM	CC1(C)C(=O)N(c2ccc(C#N)c(C(F)(F)F)c2)C(=S)N1c1ccc(C(=O)NCCCCCCc2ccc(C(=O)C(F)(F)F)s2)c(F)c1	–
> 100 µM	14 µM	> 100 µM	> 100 µM	0.56 µM	CC1(C)C(=O)N(c2ccc(C#N)c(C(F)(F)F)c2)C(=S)N1c1ccc(C(=O)NCCCn2cccc(O)c2=O)c(F)c1	–
> 100 µM	> 100 µM	> 100 µM	> 100 µM	0.25 µM	CC1(C)C(=O)N(c2ccc(C#N)c(C(F)(F)F)c2)C(=S)N1c1ccc(C(=O)NCCCCCCn2cccc(O)c2=O)c(F)c1	–
> 100 µM	1.12 µM	> 100 µM	> 100 µM	0.11 µM	CC1(C)C(=O)N(c2ccc(C#N)c(C(F)(F)F)c2)C(=S)N1c1ccc(C(=O)NCCCCCCNS(N)(=O)=O)c(F)c1	–
3.33 µM	> 10 µM	> 10 µM	> 10 µM	< 0.03 µM	CC1(C)C(=O)N(c2ccc(C#N)c(C(F)(F)F)c2)C(=S)N1c1ccc(C(=O)NCCCCCCn2cccc(O)c2=S)c(F)c1	–
> 100 µM	2.03 µM	> 100 µM	> 100 µM	< 0.03 µM	CC1(C)C(=O)N(c2ccc(C#N)c(C(F)(F)F)c2)C(=S)N1c1ccc(Cn2ccc3cc(/C=C/C(=O)NO)ccc32)c(F)c1	–
3.37 µM	> 10 µM	0.28 µM	> 10 µM	< 0.03 µM	CC1(C)C(=O)N(c2ccc(C#N)c(C(F)(F)F)c2)C(=S)N1c1ccc(C(=O)NCCCCCCC(=O)Nc2ccccc2N)c(F)c1	–

The next lines start with the compound.

Structure (SMILES)	IC50 [1]	IC50 [2]	IC50 [3]	IC50 [4]	IC50 [5]	also measured
CC1(C)C(=O)N(c2ccc(C#N)c(C(F)(F)F)c2)C(=S)N1c1ccc(C(=O)NCCCNS(N)(=O)=O)c(F)c1	> 100 µM	> 100 µM	> 100 µM	> 100 µM	0.35 µM	–
CC1(C)C(=O)N(c2ccc(C#N)c(C(F)(F)F)c2)C(=S)N1c1ccc(C(=O)NCCCCCC(=O)NO)c(F)c1	2.25 µM	0.036 µM	1.83 µM	2.89 µM	< 0.03 µM	clearance [6]: 278 mL/min/kg; bioavailability [7]: 100%; Cmax [8]: 419 nM; half-life [9]: 205 min; Cmax [10]: 269 nM; Tmax [11]: 60 min; Tmax [12]: 30 min; AUC(0-t) [13]: 0.206 µM·h; AUC(0-t) [14]: 1.03 µM·h; AUC(0-t) [15]: 0.846 µM·h; half-life [16]: 660 min; bioavailability [17]: 82.1%; remaining at 0.5 h, 1 µM [18]: 21.9%; Vd [19]: 10.3 L/kg; remaining at 0.5 h, 5 µM [20]: 46.1%; Cmax [21]: 706 nM; half-life [22]: 25.6 min; Tmax [23]: 4.98 min; remaining at 0.5 h, 1 µM [24]: 29.1%; remaining at 0.5 h, 5 µM [25]: 97.6%
CC1(C)C(=O)N(c2ccc(C#N)c(C(F)(F)F)c2)C(=S)N1c1ccc(C(=O)NCCOCCC(=O)NO)c(F)c1	86.5 µM	0.495 µM	49.2 µM	58.1 µM	0.078 µM	–
CC1(C)C(=O)N(c2ccc(C#N)c(C(F)(F)F)c2)C(=S)N1c1ccc(/C=C/C(=O)Nc2ccccc2N)c(F)c1	> 100 µM	60 µM	20.2 µM	> 100 µM	0.23 µM	–
CC1(C)C(=O)N(c2ccc(C#N)c(C(F)(F)F)c2)C(=S)N1c1ccc(C(=O)OCCCCCC(=O)NO)c(F)c1	1.1 µM	0.002 µM	2 µM	3.15 µM	0.043 µM	–
CN1CCc2c(c3ccccc3n2Cc2ccc(C(=O)NO)cc2)C1	–	–	–	–	–	inhibition [26]: Active
CC1(C)C(=O)N(c2ccc(C#N)c(C(F)(F)F)c2)C(=S)N1c1ccc(C(=O)Nc2ccccc2N)c(F)c1	14.1 µM	47.3 µM	5.4 µM	6.19 µM	0.33 µM	–

— ChEMBL document CHEMBL3862016 (Bioorg Med Chem Lett, 2016)
